The test system of experiment [1] is Talaromyces marneffei. The experiment in a line: Antifungal activity against Penicillium marneffei. The experiment is classed as functional. The note with it: for MIC: Talaromyces marneffei. Put shortly: (§1)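 Agar-well diffusion on Sabouraud agar at pH 5.7. Plates were lawned with a saline spore suspension (one loopful in 3 ml), decanted and dried 1 h at 37 °C. Compounds in DMSO went into punched wells, with a DMSO solvent control. Plates were run in triplicate and kept at 37 °C for 3-4 days, with inhibition-zone diameter as read-out.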

The subject of experiment [2] is Aspergillus fumigatus. Briefly: Antifungal activity against Aspergillus fumigatus NCIM 902. The note with it: for MIC: Aspergillus fumigatus, NCIM 902. The class given is functional.
The test system of experiment [3] is Aspergillus flavus. The experiment in a line: Antifungal activity against Aspergillus flavus NCIM 524. The class given is functional. Conditions: for MIC: Aspergillus flavus, NCIM 524. In a few lines: as §1
The test system of experiment [4] is Klebsiella pneumoniae. Briefly: Antibacterial activity against Klebsiella pneumoniae. The experiment is classed as functional. The note with it: for MIC: Klebsiella pneumoniae. Put shortly: (§2)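 MIC by serial dilution in Mueller-Hinton broth tubes, pH adjusted to 5.0 with phosphate buffer. A standardized bacterial suspension was inoculated and incubated 16-18 h at 37 °C, and MIC was read as the lowest concentration with no visible growth. Zones were also measured in agar wells on seeded plates, with compounds in DMSO and a DMSO control, triplicate plates, 37 °C for 3-4 days.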

Experiment [5] has as its system Pseudomonas aeruginosa. Briefly: Antibacterial activity against Pseudomonas aeruginosa ATCC 27853. The experiment is classed as functional. The note with it: for MIC: Pseudomonas aeruginosa, ATCC 27853. In a few lines: as §2
For experiment [6], the system named is Trichophyton benhamiae. The experiment in a line: Antifungal activity against Trichophyton mentagrophytes. The note with it: for MIC: Trichophyton benhamiae. The class given is functional, Arthroderma benhamiae. Put shortly: as §1
Experiment [7] deals with Staphylococcus aureus. Briefly: Antibacterial activity against Staphylococcus aureus ATCC 25923. The class given is functional. Conditions: for MIC: Staphylococcus aureus, ATCC 25923. In a few lines: as §2
For experiment [8], the system named is Escherichia coli. Briefly: Antibacterial activity against Escherichia coli ATCC 25922. The class given is functional. The note with it: for MIC: Escherichia coli, ATCC 25922. Put shortly: as §2

Structures are written as SMILES. Converted amounts (≈) assume the structure as drawn. Bounds are passed on as bounds.

The record followed here is ChEMBL document CHEMBL1143805, “Synthesis and antimicrobial activities of some novel 1,2,4-triazolo[3,4-b]-1,3,4-thiadiazoles and 1,2,4-triazolo[3,4-b]-1,3,4-thiadiazines carrying thioalkyl and sulphonyl phenoxy moieties” (2007).

Turning to `CSc1ccc(OCc2nnc3sc(-c4ccc(C)cc4)nn23)cc1`, the “inhibition zone (IZ)” value in experiment [1], in experiment [2], in experiment [3], in experiment [4], in experiment [5] and in experiment [6] was 16 mm throughout. Besides, the “inhibition zone (IZ)” value in experiment [7] and in experiment [8] was 16 mm in each case. The minimal inhibitory concentration (MIC) in experiment [1], in experiment [2], in experiment [3], in experiment [4], in experiment [5] and in experiment [6] was 6.25 µg/mL (≈ 17 µM) each time. Besides, the MIC in experiment [7] and in experiment [8] was 6.25 µg/mL (≈ 17 µM) each time.

As for `CSc1ccc(OCc2nnc3sc(Cc4ccccc4)nn23)cc1`, the “inhibition zone (IZ)” value in experiment [1], in experiment [2], in experiment [3], in experiment [4], in experiment [5] and in experiment [6] was 16 mm in each case. Besides, the “inhibition zone (IZ)” value in experiment [7] and in experiment [8] was 16 mm in each case. The MIC in experiment [1], in experiment [2], in experiment [3], in experiment [4], in experiment [5] and in experiment [6] was 6.25 µg/mL (≈ 17 µM) each time. Moreover, the MIC in experiment [7] and in experiment [8] was 6.25 µg/mL (≈ 17 µM) each time.

Take `CS(=O)(=O)c1ccc(OCc2nnc3sc(-c4cccc(Cl)c4Cl)nn23)cc1`: the “inhibition zone (IZ)” value in experiment [1], in experiment [2], in experiment [3], in experiment [4], in experiment [5] and in experiment [6] was 16 mm throughout. The “inhibition zone (IZ)” value in experiment [7] and in experiment [8] was 16 mm each time. Further, the MIC in experiment [1], in experiment [2], in experiment [3], in experiment [4], in experiment [5] and in experiment [6] was 6.25 µg/mL (≈ 13.7 µM) in each case. For the same compound, the MIC in experiment [7] and in experiment [8] was 6.25 µg/mL (≈ 13.7 µM) throughout.

For `CSc1ccc(OCc2nnc3n2N=C(c2ccc(O)c(C(N)=O)c2)CS3)cc1`, the “inhibition zone (IZ)” value in experiment [1], in experiment [2], in experiment [3], in experiment [4], in experiment [5] and in experiment [6] was less than 10 mm in each case. Moreover, the “inhibition zone (IZ)” value in experiment [7] and in experiment [8] was less than 10 mm each time. For the same compound, the MIC in experiment [1], in experiment [2], in experiment [3], in experiment [4], in experiment [5] and in experiment [6] was 25 µg/mL (≈ 58.5 µM) throughout. In addition, the MIC in experiment [7] and in experiment [8] was 25 µg/mL (≈ 58.5 µM) in each case.

Regarding `CSc1ccc(OCc2nnc3sc(-c4cccc(Cl)c4Cl)nn23)cc1`, the “inhibition zone (IZ)” value in experiment [1], in experiment [2], in experiment [3], in experiment [4], in experiment [5] and in experiment [6] was 16 mm each time. Further, the “inhibition zone (IZ)” value in experiment [7] and in experiment [8] was 16 mm throughout. Also, the MIC in experiment [1], in experiment [2], in experiment [3], in experiment [4], in experiment [5] and in experiment [6] was 6.25 µg/mL (≈ 14.8 µM) throughout. Also, the minimal inhibitory concentration (MIC) in experiment [7] and in experiment [8] was 6.25 µg/mL (≈ 14.8 µM) in each case.

On to `CSc1ccc(OCc2nnc3n2N=C(c2ccc(Cl)cc2Cl)CS3)cc1`, for which the “inhibition zone (IZ)” value in experiment [1], in experiment [2], in experiment [3], in experiment [4], in experiment [5] and in experiment [6] was 16 mm throughout. Further, the “inhibition zone (IZ)” value in experiment [7] and in experiment [8] was 16 mm throughout. Also, the MIC in experiment [1], in experiment [2], in experiment [3], in experiment [4], in experiment [5] and in experiment [6] was 6.25 µg/mL (≈ 14.3 µM) each time. Besides, the MIC in experiment [7] and in experiment [8] was 6.25 µg/mL (≈ 14.3 µM) throughout.

Turning to `CCSc1ccc(OCc2nnc3n2N=C(c2ccc(Cl)cc2)CS3)cc1`, the “inhibition zone (IZ)” value in experiment [1], in experiment [2], in experiment [3], in experiment [4], in experiment [5] and in experiment [6] was less than 10 mm throughout. In addition, the “inhibition zone (IZ)” value in experiment [7] and in experiment [8] was less than 10 mm in each case. Further, the MIC in experiment [1], in experiment [2], in experiment [3], in experiment [4], in experiment [5] and in experiment [6] was 25 µg/mL (≈ 60 µM) throughout. Moreover, the minimum inhibitory concentration (MIC) in experiment [7] and in experiment [8] was 25 µg/mL (≈ 60 µM) in each case.

In the case of `CS(=O)(=O)c1ccc(OCc2nnc3sc(Cc4ccccc4)nn23)cc1`, the “inhibition zone (IZ)” value in experiment [1] was less than 10 mm; in experiment [2], 11 mm; in experiment [3], 11 mm; in experiment [4], 11 mm; in experiment [5], 11 mm; in experiment [6] it was 11 mm. Further, the “inhibition zone (IZ)” value in experiment [7] and in experiment [8] was 11 mm throughout. Further, the MIC in experiment [1] amounted to 25 µg/mL (≈ 62.4 µM); in experiment [2], 12.5 µg/mL (≈ 31.2 µM); in experiment [3] it was 12.5 µg/mL (≈ 31.2 µM); in experiment [4], 12.5 µg/mL (≈ 31.2 µM); in experiment [5], 12.5 µg/mL (≈ 31.2 µM); in experiment [6], 12.5 µg/mL (≈ 31.2 µM). Moreover, the MIC in experiment [7] and in experiment [8] was 12.5 µg/mL (≈ 31.2 µM) throughout.

Take `CSc1ccc(OCc2nnc3n2N=C(c2ccc(Cl)cc2)CS3)cc1`: the “inhibition zone (IZ)” value in experiment [1], in experiment [2], in experiment [3], in experiment [4], in experiment [5] and in experiment [6] was 16 mm in each case. Moreover, the “inhibition zone (IZ)” value in experiment [7] and in experiment [8] was 16 mm throughout. The MIC in experiment [1], in experiment [2], in experiment [3], in experiment [4], in experiment [5] and in experiment [6] was 6.25 µg/mL (≈ 15.5 µM) throughout. The MIC in experiment [7] and in experiment [8] was 6.25 µg/mL (≈ 15.5 µM) throughout.
